SMILES strings stand for the structures. Active and inactive are the calls of the source. The rule behind the calls is not given here.

The target in one test is P2Y purinoceptor 2 (Homo sapiens, UniProt P41231). In words: Antagonist activity against human P2Y2 receptor expressed in 1321N1 astrocytoma cells by calcium mobilization assay. Type of test: functional, cell-based. The gist of the method:
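Astrocytoma cell lines stably transfected with human P2Y2, human P2Y4 or rat P2Y6 receptor. Inhibition of receptor-mediated intracellular calcium mobilization was measured.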
Background: Calcium flux is commonly read through the fluorescence of an indicator in the cells.

For test [1], the target named is T1, P2X purinoceptor 2 (Rattus norvegicus) (UniProt P49653).
T1 sequence (whole entry): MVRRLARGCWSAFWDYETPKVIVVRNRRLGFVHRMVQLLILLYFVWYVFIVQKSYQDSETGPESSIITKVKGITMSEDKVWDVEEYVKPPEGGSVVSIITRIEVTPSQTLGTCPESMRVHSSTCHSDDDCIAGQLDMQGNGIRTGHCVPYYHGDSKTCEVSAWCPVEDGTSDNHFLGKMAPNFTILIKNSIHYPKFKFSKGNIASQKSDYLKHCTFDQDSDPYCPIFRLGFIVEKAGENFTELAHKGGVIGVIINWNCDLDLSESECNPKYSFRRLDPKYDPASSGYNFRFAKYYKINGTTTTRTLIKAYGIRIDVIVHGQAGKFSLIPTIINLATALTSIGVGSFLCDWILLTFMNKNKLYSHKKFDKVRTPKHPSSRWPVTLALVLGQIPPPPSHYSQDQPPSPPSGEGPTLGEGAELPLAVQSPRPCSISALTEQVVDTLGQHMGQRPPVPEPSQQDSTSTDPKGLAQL
Kind of test: Antagonist activity against rat P2X2 receptor expressed in Xenopus laevis oocyte assessed as maximum current amplitude by two-electrode voltage-clamp electrophysiology. The class given is functional. Summed up: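 Rat P2X2-expressing oocytes were voltage-clamped in Mg-ORi. Test compound at 100 nM was coapplied with 10 μM ATP. Current amplitude was expressed as a percentage of the current elicited by ATP alone (set at 100%).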
For orientation: Two-electrode voltage clamp is typically applied to oocytes expressing channels or transporters.

The target in test [2] is P2Y purinoceptor 6 (Rattus norvegicus) (UniProt Q63371). Kind of test: Antagonist activity against rat P2Y6 receptor expressed in 1321N1 astrocytoma cells by calcium mobilization assay.
The target of test [3] is T1, P2X purinoceptor 2 (Rattus norvegicus). Kind of test: Antagonist activity against rat P2X2 receptor expressed in Xenopus laevis oocyte assessed as potentiation of ATP-induced inward current at 100 nM by two-electrode voltage-clamp electrophysiology.
A further test addresses T2, P2X purinoceptor 2 (Rattus norvegicus, UniProt P49653).
T2 sequence (P49653 whole entry): T1 sequence (whole entry)
In words: Positive modulator activity against rat P2X2 receptor expressed in Xenopus laevis oocyte assessed as maximum ATP-induced inward current by two-electrode voltage-clamp electrophysiology in presence of 10 uM ATP.

P2Y purinoceptor 2, sequence (P41231 whole entry): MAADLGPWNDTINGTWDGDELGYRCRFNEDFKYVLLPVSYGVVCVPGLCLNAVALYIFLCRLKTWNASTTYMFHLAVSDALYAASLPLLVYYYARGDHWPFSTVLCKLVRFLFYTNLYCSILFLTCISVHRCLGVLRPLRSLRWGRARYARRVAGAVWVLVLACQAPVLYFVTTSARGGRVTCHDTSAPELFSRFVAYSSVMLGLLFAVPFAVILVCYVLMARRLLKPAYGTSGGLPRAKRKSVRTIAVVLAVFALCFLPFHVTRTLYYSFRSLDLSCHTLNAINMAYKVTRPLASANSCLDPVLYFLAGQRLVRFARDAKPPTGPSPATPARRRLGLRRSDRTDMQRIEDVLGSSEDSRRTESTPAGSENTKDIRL

Broadly, the IC50 is the concentration that gives 50% inhibition. By EC50 is commonly meant the concentration needed to bring the measured effect to its halfway point. Turning to `Nc1c(S(=O)(=O)O)cc(Nc2cccc(Oc3ccccc3)c2)c2c1C(=O)c1ccccc1C2=O`, the IC50 on P2Y purinoceptor 2 was found to be 10 µM; in test [2], 4.56 µM. For the same compound, in test [1], the outcome was Active. The potentiation % in test [3] worked out at 132%. Also, the 50% effective concentration (EC50) on P2X purinoceptor 2 stood at 0.489 µM.

These data come from ChEMBL document CHEMBL1671813, “Discovery of potent competitive antagonists and positive modulators of the P2X2 receptor” (J Med Chem, 2011).
